This is an account of results in ChEMBL document CHEMBL1144338, “N-Acyl arylsulfonamides as novel, reversible inhibitors of human steroid sulfatase” (Bioorg Med Chem Lett, 2005).

Each structure is given as a SMILES string.

Assay [1] deals with T1, Steryl-sulfatase (Homo sapiens, UniProt P08842).
T1 sequence (P08842 whole entry): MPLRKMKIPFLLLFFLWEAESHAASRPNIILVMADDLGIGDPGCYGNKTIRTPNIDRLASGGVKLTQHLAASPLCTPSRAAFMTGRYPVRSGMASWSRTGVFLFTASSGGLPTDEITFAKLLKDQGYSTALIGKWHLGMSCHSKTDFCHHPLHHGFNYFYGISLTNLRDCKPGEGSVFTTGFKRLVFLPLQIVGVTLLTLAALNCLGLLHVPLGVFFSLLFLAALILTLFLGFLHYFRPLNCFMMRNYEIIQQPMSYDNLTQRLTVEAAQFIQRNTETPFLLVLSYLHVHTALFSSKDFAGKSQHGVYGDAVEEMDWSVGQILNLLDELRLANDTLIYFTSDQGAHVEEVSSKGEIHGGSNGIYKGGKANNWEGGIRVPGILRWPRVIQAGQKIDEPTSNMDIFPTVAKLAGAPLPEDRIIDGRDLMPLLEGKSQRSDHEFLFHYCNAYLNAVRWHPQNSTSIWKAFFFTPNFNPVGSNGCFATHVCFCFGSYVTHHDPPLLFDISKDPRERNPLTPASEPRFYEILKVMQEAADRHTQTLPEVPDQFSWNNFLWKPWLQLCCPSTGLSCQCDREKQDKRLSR
Nature of the assay: Inhibitory concentration against human steroid sulfatase. Put shortly:
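Human STS purified to homogeneity from recombinant CHO cells; fluorimetric assay following cleavage of 4-methylumbelliferyl sulfate (fixed at 0.75 mM) at 37 °C, 1 h incubations with or without inhibitor. Initial velocity taken from the linear phase as fluorescence units per min; IC50 derived by a previously described method.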

The target of assay [2] is T1, Steryl-sulfatase. As to the kind of experiment: Inhibitory concentration against human steroid sulfatase expressed in CHO cells. The assay is classed as cell-based. Put shortly:
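Intact recombinant CHO cells overexpressing STS, live-cell variant for reversible inhibitors; 4-methylumbelliferyl sulfate substrate at 0.5 mM, 4 h incubation with inhibitor; fluorimetric read-out of substrate cleavage, IC50 determined.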

The target in assay [3] is T1, Steryl-sulfatase. Nature of the assay: Inhibitory constant against human Steroid sulfatase. Summed up:
(§1)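 Purified human STS (from recombinant CHO cells) at 37 °C; 4-methylumbelliferyl sulfate cleavage monitored fluorimetrically, substrate varied 0.05–2 mM at several inhibitor concentrations. Initial velocities from the linear phase (fluorescence units per min); Ki calculated from Hanes plots ([S]/v versus [S]).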

The target in assay [4] is T1, Steryl-sulfatase. Nature of the assay: Inhibitory constant against human steroid sulfatase. Put shortly: as §1

By IC50 is commonly meant the concentration needed to halve the response being measured. The low end stands for greater potency, the high end for weaker potency. Consider `O=C(Cc1ccccc1)O[C@H]1C[C@H]2CC[C@@H](C1)N2C(=O)NS(=O)(=O)c1ccc(Cl)cc1`, for which the IC50 at Steryl-sulfatase [1] was determined as 910 nM; on Steryl-sulfatase [2] it was 6270 nM.
At Steryl-sulfatase [2], `CC(C)(C)OC(=O)N1CCC(C(=O)NS(=O)(=O)c2cc(Cl)cc(Cl)c2)CC1` gave an IC50 of 1260 nM.
As usually defined, the Ki is the dissociation constant of the complex between target and ligand, obtained from inhibition or displacement. A high value points to weaker binding. On to `CC(C)(C)OC(=O)N1CCC(C(=O)NS(=O)(=O)c2c(Cl)sc(Cl)c2Br)CC1`, for which, at Steryl-sulfatase [3], the Ki stood at 12 nM. Moreover, the IC50 turned out to be 26 nM against Steryl-sulfatase [1] and 270 nM against Steryl-sulfatase [2].
For `CC(C)(C)OC(=O)N1CCC(C(=O)NS(=O)(=O)c2ccc(Cl)cc2)CC1`, the values for the IC50 on Steryl-sulfatase [1] and on Steryl-sulfatase [2] were 8600 nM and 9800 nM, respectively. Further, the inhibitory constant (Ki) on Steryl-sulfatase [4] was determined as 16100 nM.
Turning to `CC(C)(C)OC(=O)N1CCC(C(=O)NS(=O)(=O)c2cc(C(F)(F)F)cc(C(F)(F)F)c2)CC1`, the values for the IC50 on Steryl-sulfatase [1] and against Steryl-sulfatase [2] were 210 nM and 780 nM, respectively. At Steryl-sulfatase [4], this compound came in with a Ki of 220 nM.
On Steryl-sulfatase [2], `CC(C)(C)OC(=O)N1CCC(C(=O)NS(=O)(=O)c2c(Cl)cccc2Cl)CC1` displayed an IC50 of 9900 nM. This lies in the single-digit micromolar range.
In the case of `CC(C)(C)OC(=O)N1CCN(C(=O)NS(=O)(=O)c2ccc(Cl)cc2)CC1`, the IC50 was 3600 nM against Steryl-sulfatase [1] and 12000 nM against Steryl-sulfatase [2]. Besides, the affinity on Steryl-sulfatase [4] corresponds to a Ki of 14500 nM.
